{
  "source": "ChEMBL document CHEMBL1143049",
  "about": "“Preparation, biological activity and endogenous occurrence of N6-benzyladenosines” (Bioorg Med Chem, 2007)",
  "key": {"Nicotiana tabacum [1]": {"tested_on": "Nicotiana tabacum", "assay": "Cytokinin activity in tobacco assessed as stimulation of callus growth at 0.1 mmol/L relative to 6-Benzylaminopurine", "type": "functional", "method_in_brief": "(§1)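 Stimulation of tobacco callus growth. Compounds dissolved in DMSO, brought to 10^-3 M in water and diluted into medium (DMSO ≤0.2%). Range 10^-4 to 10^-8 M, five replicates per concentration, at least three independent repeats. Activity at the optimal concentration given relative to BAP's optimal response, taken as 100.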"}, "HL-60": {"tested_on": "HL-60", "assay": "Antitumor activity against human HL60 cells after 72 hrs by Calcein AM assay", "type": "functional, cell-based", "settings": "HL-60, 72 h", "method_in_brief": "(§2)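 Cells grown in DMEM at 37 °C under 5% CO2. Compounds added after 12 h preincubation in 96-well plates, final 0.5-170 μM, with 0.6% final DMSO, then 72 h exposure. Viable cells stained with Calcein AM for 1 h and read at 485/538 nm. IC50 (concentration lethal to 50% of cells) taken from dose-response curves. Run in quadruplicate.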"}, "K562": {"tested_on": "K562", "assay": "Antitumor activity against human K562 cells after 72 hrs by Calcein AM assay", "type": "functional, cell-based", "settings": "K562, 72 h", "method_in_brief": "as §2"}, "[2]": {"assay": "Antitumor activity against human MCF cells after 72 hrs by Calcein AM assay", "type": "functional, cell-based", "method_in_brief": "as §2"}, "Triticum aestivum [3]": {"tested_on": "Triticum aestivum", "assay": "Cytokinin activity in wheat assessed as retention of chlorophyll in excised wheat leaves at 0.1 mmol/L relative to 6-Benzylaminopurine by senescence assay", "type": "functional", "method_in_brief": "(§3)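 Senescence assay measuring chlorophyll retention in excised wheat leaves. DMSO stocks brought to 10^-3 M with water, then diluted in assay medium to a final DMSO of at most 0.2%. Concentrations 10^-4 to 10^-8 M, quintuplicate, repeated at least three times. Response at the optimal concentration normalised to BAP optimum = 100.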"}, "G-361": {"tested_on": "G-361", "assay": "Antitumor activity against human G361 cells after 72 hrs by Calcein AM assay", "type": "functional, cell-based", "settings": "G-361, 72 h", "method_in_brief": "as §2"}, "CCRF-CEM": {"tested_on": "CCRF-CEM", "assay": "Antitumor activity against human CEM cells after 72 hrs by Calcein AM assay", "type": "functional, cell-based", "method_in_brief": "as §2"}, "Amaranthus": {"tested_on": "Amaranthus", "assay": "Cytokinin activity in Amaranthus cotyledons assessed as dark induction of betacyanin synthesis at 0.1 mmol/L relative to 6-Benzylaminopurine", "type": "functional", "method_in_brief": "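Dark induction of betacyanin in excised Amaranthus cotyledons. DMSO stock brought to 10^-3 M in water, diluted into assay medium (DMSO ≤0.2%). Tested over 10^-4 to 10^-8 M, five replicates per concentration, assay repeated at least three times. Response at the optimal concentration expressed relative to BAP at its optimum (set to 100).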"}, "HOS": {"tested_on": "HOS", "assay": "Antitumor activity against human HOS cells after 72 hrs by Calcein AM assay", "type": "functional, cell-based", "method_in_brief": "as §2"}, "B16": {"tested_on": "B16", "assay": "Antitumor activity against mouse B16 cells after 72 hrs by Calcein AM assay", "type": "functional, cell-based", "settings": "B16, 72 h", "method_in_brief": "as §2"}, "Triticum aestivum [4]": {"tested_on": "Triticum aestivum", "assay": "Cytokinin activity in wheat assessed as retention of chlorophyll in excised wheat leaves at 0.1 umol/L relative to 6-Benzylaminopurine by senescence assay", "type": "functional", "method_in_brief": "as §3"}, "Nicotiana tabacum [5]": {"tested_on": "Nicotiana tabacum", "assay": "Cytokinin activity in tobacco assessed as stimulation of callus growth at 1 umol/L relative to 6-Benzylaminopurine", "type": "functional", "method_in_brief": "as §1"}},
  "data": [
    {"smiles": "Cc1ccc(O)c(CNc2ncnc3c2ncn3[C@@H]2O[C@H](CO)[C@@H](O)[C@H]2O)c1", "values": [
      {"measurement": "Activity", "setting": "Nicotiana tabacum [1]", "result": 7, "unit": "%"},
      {"measurement": "IC50", "setting": "HL-60", "result": 15, "unit": "µM"},
      {"measurement": "IC50", "setting": "K562", "result": 16.5, "unit": "µM"},
      {"measurement": "IC50", "setting": "[2]", "result": "> 167", "unit": "µM"},
      {"measurement": "Activity", "setting": "Triticum aestivum [3]", "result": 164, "unit": "%"},
      {"measurement": "IC50", "setting": "G-361", "result": "> 167", "unit": "µM"},
      {"measurement": "IC50", "setting": "CCRF-CEM", "result": 1.9, "unit": "µM"},
      {"measurement": "Activity", "setting": "Amaranthus", "result": 58, "unit": "%"},
      {"measurement": "IC50", "setting": "HOS", "result": "> 167", "unit": "µM"},
      {"measurement": "IC50", "setting": "B16", "result": "> 167", "unit": "µM"}
    ]},
    {"smiles": "OC[C@H]1O[C@@H](n2cnc3c(NCc4ccc(O)c(O)c4)ncnc32)[C@H](O)[C@@H]1O", "values": [
      {"measurement": "Activity", "setting": "Triticum aestivum [4]", "result": 17, "unit": "%"},
      {"measurement": "Activity", "setting": "Nicotiana tabacum [5]", "result": 4, "unit": "%"},
      {"measurement": "Activity", "setting": "Amaranthus", "result": 8, "unit": "%"}
    ]}
  ]
}
